Test results: PubChem BioAssay
The source made the active and inactive calls.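 The calls were made as follows, unless noted: active = visual image review flags a hit and inhibition of aggregation exceeds 20%; inconclusive = visual hit but inhibition at or below 20%; inactive = no hit on visual image review.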

How the values were obtained:
[1] = inhibitors of TNFa-induced NFkB p65 translocation, primary screen, imaging, HUVEC, MLSMR starter and 10KST1 sets (AID 438;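 active = inhibition above 20% together with a positive visual image hit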;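 also: compound added about 3h40 before a 20 min TNFalpha stimulation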;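 as to inhibition: signal is the nuclear over cytoplasmic p65 intensity ratio per well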); conditions: HUVEC TNFa-induced p65 nuclear translocation; cell count: measured here: nuclei count (cytotoxicity indicator), at 2.08 µM; inhibition: at 2 µM, stronger effect = higher value, 0% TNFa-plus-vehicle, 100% no-TNFa wells
[2] = reduction of polyQ htt aggregates in cells – imaging, exon1htt(103Q)mCFP cells, high-content imaging, primary screen (AID 483); conditions: exon1htt(103Q)mCFP cell line, aggregate imaging, at 2 µM; inhibition of aggregation: stronger effect = higher value; nuclei count: measured here: cell count, toxicity;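 also: compound exposure lasted 3 days before fixation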;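 as to nuclei count: percent of the per-plate median nuclei count of sample wells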
[3] = endothelial E-selectin expression blockers – imaging, HUVEC, immunofluorescence, MLSMR starter and 10KST1 sets, primary screen (AID 487;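 active = visually confirmed hit in the image check and inhibition above 20%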;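 as to inhibition: signal is fraction of cell area covered by stained E-selectin grains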;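 as to nuclei count: 100% = median nuclei count of all wells on the same plate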); conditions: HUVEC TNFalpha-induced E-selectin immunofluorescence imaging, at 2 µM; inhibition: stronger effect = higher value; nuclei count: measured here: cell number, toxicity
[4] = biological target: Voltage-gated potassium channel subunit beta-2 (Rattus norvegicus) (UniProt P62483); test: inhibitors of rat Kvbeta2 reductase activity – biochemical, NADPH fluorescence, primary screen (AID 622;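 active = fluorescence slope higher than the sample average by over 3 SD, cut at about -0.22 in these data, passing the limit was not always enough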;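 also: slope of raw intensity against log time taken from 70 to 1610 s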); conditions: recombinant KvBeta, 4-cyanobenzaldehyde reduction, at 10 µM, stronger effect = higher value
Voltage-gated potassium channel subunit beta-2 (Rattus norvegicus), sequence (P62483 whole entry, looked up): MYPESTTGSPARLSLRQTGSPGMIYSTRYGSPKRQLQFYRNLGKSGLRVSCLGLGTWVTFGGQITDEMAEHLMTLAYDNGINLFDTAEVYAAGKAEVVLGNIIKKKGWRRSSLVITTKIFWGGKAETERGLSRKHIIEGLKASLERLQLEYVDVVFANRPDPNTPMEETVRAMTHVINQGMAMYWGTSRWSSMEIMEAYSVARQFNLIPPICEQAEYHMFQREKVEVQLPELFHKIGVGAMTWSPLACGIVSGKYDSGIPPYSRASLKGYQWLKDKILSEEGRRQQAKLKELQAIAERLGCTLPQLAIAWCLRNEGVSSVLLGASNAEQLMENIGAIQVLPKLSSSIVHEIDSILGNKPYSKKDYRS

[5] = biological target: Voltage-gated potassium channel subunit beta-2 (Rattus norvegicus) (UniProt P62483); test: enhancers of rat Kvbeta2 NADPH turnover – biochemical, NADPH fluorescence, primary screen (AID 623;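 active = NADPH fluorescence slope more negative than the mean of all samples by about 3 SD, 99.7% confidence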;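 also: fluorescence intensity change per second fitted from 20 to 320 s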); conditions: Recombinant KvBeta, NADPH fluorescence decrease slope, 10 min; at 10 µM; stronger effect = lower value
[6] = biological target: Muscarinic acetylcholine receptor M4 (Homo sapiens) (UniProt P08173); test: M4-linked GIRK flux change, two-sided – cell-based, HEK293 M4/GIRK, thallium flux, BTC-AM, M4 allosteric agonist project, primary screen (AID 625;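 active = fluorescence slope after compound addition differing from the mean of all tested samples at 99.7% confidence, mostly higher but some lower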;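 also: thallium influx through GIRK channels coupled to M4 in HEK293 cells with BTC-AM dye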); conditions: at 10 µM, actives lie on both sides
Muscarinic acetylcholine receptor M4 (Homo sapiens), sequence (P08173 whole entry, looked up): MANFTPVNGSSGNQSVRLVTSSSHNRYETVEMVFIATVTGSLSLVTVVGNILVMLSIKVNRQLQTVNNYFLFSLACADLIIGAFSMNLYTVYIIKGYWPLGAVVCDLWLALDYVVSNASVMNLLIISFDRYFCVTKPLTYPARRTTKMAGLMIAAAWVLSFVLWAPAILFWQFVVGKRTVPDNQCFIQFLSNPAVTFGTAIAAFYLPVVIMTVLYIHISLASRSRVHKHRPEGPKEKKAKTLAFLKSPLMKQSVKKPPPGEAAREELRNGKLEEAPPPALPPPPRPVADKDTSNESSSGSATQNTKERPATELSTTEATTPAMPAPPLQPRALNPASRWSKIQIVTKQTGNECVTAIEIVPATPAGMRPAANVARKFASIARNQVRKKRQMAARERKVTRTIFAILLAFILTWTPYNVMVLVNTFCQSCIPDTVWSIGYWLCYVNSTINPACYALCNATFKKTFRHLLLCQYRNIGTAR
In short: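 Material: M4/GIRK1/GIRK2 stable HEK293 cell line. Medium: pH 7.3 thallium assay buffer. Dosing: single compound concentration, 10 µM final. Schedule: 1 h dye loading, 2 min kinetic read. Measured by: kinetic fluorescence with BTC-AM dye. Read-out: post-addition slope, 15–24 s, of baseline-normalized fluorescence. Benchmarks: carbachol and DMSO controls.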

[7] = blockers of RIG-like receptor reporter activation – cell-based, Sendai virus stimulus, luciferase, 10K MLSCN set, TLR/RLR signaling modifier project, primary screen (AID 602276;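 active = inhibition at or above 50% at 10 µM; inactive = inhibition below 50%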;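 also: firefly luciferase from ISG56 promoter only with Renilla not read in this screen; 0% = Sendai virus plus DMSO and 100% = medium plus DMSO without virus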); conditions: HEK293 RL24 IRF3 luciferase reporter, at 10 µM, stronger effect = higher value
[8] = TLR3 IRF3 reporter activation blockers – cell-based, poly I:C stimulus, luciferase, 10K MLSCN set, primary screen (AID 602277;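 active = inhibition of the reporter signal at or above 50%; inactive = inhibition below 50%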); conditions: HEK293-TLR3 RL24 IRF3 luciferase reporter, at 10 µM, stronger effect = higher value

Structure (SMILES)	cell count [1]	inhibition [1]	inhibition of aggregation [2]	nuclei count [2] [%]	inhibition [3]	nuclei count [3] [%]	fluorescence slope [4]	NADPH fluorescence slope [5]	fluorescence slope [6]	inhibition [7]	inhibition [8]
CCOC(=O)N1CCN(C(=O)C(NS(=O)(=O)c2cccc3nsnc23)c2ccccc2)CC1 (stereo not drawn)	588	1.5% (inactive)	13.3% (inactive)	106	51.1% (inactive)	81.6	-0.599 (inactive)	1.3e-05 (inactive)	0.0056 (inactive)	3.16% (inactive)	9.73% (inactive)
Cc1ccc(CNC(=O)CCCn2c(=O)c3ccccc3n(CC(=O)NCc3ccco3)c2=O)cc1	451	-11.1% (inactive)	-4% (inactive)	114	-76.5% (inactive)	97.1	-0.509 (inactive)	-0.000209 (inactive)	0.00296 (inactive)	-6.73% (inactive)	-15.2% (inactive)
CCOC(=O)c1sc(N2C(=O)C(O)=C(C(=O)c3ccco3)C2c2ccccc2)nc1C (stereo not drawn)	425	2.8% (inactive)	9.3% (inactive)	102	-43.5% (inactive)	97.4	-0.37 (inactive)	-5.7e-05 (inactive)	0.00663 (inactive)	6.84% (inactive)	-6.96% (inactive)
Cc1ccccc1CNS(=O)(=O)c1ccc2c(c1)OCCO2	450	3.6% (inactive)	2.1% (inactive)	108	-11.6% (inactive)	96.6	-0.558 (inactive)	-1.9e-05 (inactive)	0.00348 (inactive)	7.7% (inactive)	11.3% (inactive)
C=C(c1ccc(O)cc1)c1ccc(O)cc1	447	-0.5% (inactive)	-1.6% (inactive)	123	-75% (inactive)	205	-0.37 (inactive)	1.7e-05 (inactive)	0.00598 (inactive)	13.9% (inactive)	16.6% (inactive)
Cc1cc(NC(=O)COC(=O)c2cccc(S(=O)(=O)N3CCOCC3)c2)no1	457	-26.1% (inactive)	10.5% (inactive)	106	67.8% (active)	64.5	-0.471 (inactive)	1.8e-05 (inactive)	0.00706 (inactive)	12.1% (inactive)	24.4% (inactive)
CCSC1=C(C#N)C(c2cccc(OC)c2)CC(=O)N1 (stereo not drawn)	667	-14.3% (inactive)	-16.9% (inactive)	101	-70.7% (inactive)	114	-0.496 (inactive)	-3.8e-05 (inactive)	0.00475 (inactive)	14.9% (inactive)	11.6% (inactive)
CCCCc1cc(=O)oc2cc(C)cc(OC(C)C(=O)O)c12 (stereo not drawn)	452	-2.1% (inactive)	-5.4% (inactive)	110	-39.6% (inactive)	134	-0.0718 (inactive)	-1e-05 (inactive)	0.00603 (inactive)	5.95% (inactive)	21.5% (inactive)
Cc1ccc(C)c(NC(=O)C2CCC(C)(C(=O)O)C2(C)C)c1 (stereo not drawn)	352	-2.5% (inactive)	6% (inactive)	98	-105% (inactive)	124	-0.603 (inactive)	2.7e-06 (inactive)	0.00734 (inactive)	15.8% (inactive)	30.8% (inactive)
COc1cccc(C(=O)Nc2ccc(N(C)C)cc2)c1OC	718	0.8% (inactive)	1.4% (inactive)	104	-79.8% (inactive)	109	-0.493 (inactive)	1.7e-05 (inactive)	0.00556 (inactive)	-4.94% (inactive)	-69.6% (inactive)
COc1cccc2c(=O)c3c(cnn3C)n(C)c12	279	16.3% (inactive)	-31.5% (inactive)	52.8	-37.2% (inactive)	111	-0.412 (inactive)	3.1e-05 (inactive)	0.00385 (inactive)	-10.8% (inactive)	-29.4% (inactive)
O=C(c1ccco1)N1CCN(C(=O)C2CCN(S(=O)(=O)c3cccc4nsnc34)CC2)CC1	549	9.4% (inactive)	5.1% (inactive)	104	8.2% (inactive)	96.4	-0.468 (inactive)	0.000197 (inactive)	0.00637 (inactive)	8.36% (inactive)	18.1% (inactive)
CCOC(=O)c1sc2nc(C)cc(C)c2c1N	443	8.7% (inactive)	-13.6% (inactive)	111	-26% (inactive)	127	-0.105 (inactive)	-1.9e-05 (inactive)	0.00463 (inactive)	-33.2% (inactive)	-45.5% (inactive)
CC1C(O)=C(c2nc3ccccc3[nH]2)C(=N)N1c1ccccc1 (stereo not drawn)	331	2.2% (inactive)	-12.9% (inactive)	103	-1.7% (inactive)	104	-0.482 (inactive)	-2.5e-05 (inactive)	0.00621 (inactive)	-3.95% (inactive)	-41% (inactive)
CCOC(=O)CSc1nc2ccccc2c(=O)n1NC(=O)c1ccccc1	472	-5.7% (inactive)	-2% (inactive)	119	10.7% (inactive)	92.2	-0.445 (inactive)	3.6e-06 (inactive)	0.00551 (inactive)	1.47% (inactive)	-19.8% (inactive)
COc1ccc(N2CCN(C(=O)CSc3nnc(Cn4nnc5ccccc54)n3C)CC2)cc1	525	5.7% (inactive)	-2.8% (inactive)	103	-48.7% (inactive)	101	-0.578 (inactive)	-2.5e-05 (inactive)	0.0066 (inactive)	-9.14% (inactive)	-5.63% (inactive)
CCc1ccc2nc(NC(=O)CSCc3c(C)noc3C)sc2c1	416	-2% (inactive)	-12.1% (inactive)	105	-87.1% (inactive)	112	-0.463 (inactive)	1.1e-05 (inactive)	0.00795 (inactive)	-52.6% (inactive)	-109% (inactive)
O=S(=O)(c1ccccc1)N1CCN(C2CCCCCCC2)CC1	221	9.7% (inactive)	9% (inactive)	80.6	-53.1% (inactive)	148	-0.479 (inactive)	-1.1e-05 (inactive)	0.00309 (inactive)	-8.03% (inactive)	-10% (inactive)
O=c1c2c3nc4ccccc4nc3n(CC3CCCO3)c2ncn1CCc1ccccc1 (stereo not drawn)	440	-3.2% (inactive)	-0.4% (inactive)	116	-90.8% (inactive)	107	-0.378 (inactive)	-1.1e-05 (inactive)	0.00514 (inactive)	12.8% (inactive)	19.1% (inactive)
COc1cc(C(=O)Nc2ccc3c(c2)C(=O)N(CCC(=O)O)C3=O)cc(OC)c1OC	469	2% (inactive)	4.8% (inactive)	89.5	-37.8% (inactive)	87.3	-0.488 (inactive)	-4.2e-05 (inactive)	0.00491 (inactive)	12.6% (inactive)	18% (inactive)
Cc1nc2ccccc2cc1C(=O)NCc1ccco1	387	3.2% (inactive)	-3.6% (inactive)	75.3	-278% (inactive)	126	-0.53 (inactive)	-3.7e-05 (inactive)	0.00494 (inactive)	1.46% (inactive)	0.0614% (inactive)
COc1ccc(OC)c(S(=O)(=O)Nc2ccccc2C(=O)O)c1	702	-4.4% (inactive)	0% (inactive)	100	35.6% (inactive)	85.9	-0.569 (inactive)	1.5e-05 (inactive)	0.0048 (inactive)	23.8% (inactive)	18.9% (inactive)
CCCn1nc(NS(=O)(=O)c2ccccc2)c2cc3ccccc3nc21	468	-3.8% (inactive)	-8.5% (inactive)	110	12% (inactive)	102	-0.598 (inactive)	2.9e-05 (inactive)	0.00512 (inactive)	6.34% (inactive)	14.1% (inactive)
CCN1C(=O)N(CC)C2C1N(C(C)=O)C(=O)N2C(C)=O (stereo not drawn)	373	3.7% (inactive)	0.2% (inactive)	115	-9.3% (inactive)	117	-0.579 (inactive)	-6.5e-05 (inactive)	0.0074 (inactive)	13.4% (inactive)	16.9% (inactive)
COc1cc(C2Nc3cccc4cccc(c34)N2)cc(OC)c1O	372	-0.6% (inactive)	29.3% (inactive)	91.5	-27.6% (inactive)	108	-0.464 (inactive)	1.6e-05 (inactive)	0.00443 (inactive)	3.04% (inactive)	5% (inactive)
O=C1CC(c2ccc(Cl)cc2)n2nc(N3C(=O)c4ccccc4C3=O)nc2N1 (stereo not drawn)	346	11.4% (inactive)	-2.1% (inactive)	104	30.5% (inactive)	98.9	-0.587 (inactive)	-3.9e-05 (inactive)	0.00353 (inactive)	16.6% (inactive)	24.4% (inactive)
O=C(COC(=O)Cc1cccc(C(F)(F)F)c1)NCC1CCCO1 (stereo not drawn)	704	3.3% (inactive)	3% (inactive)	106	-199% (inactive)	134	-0.497 (inactive)	-0.000214 (inactive)	0.00505 (inactive)	-6.76% (inactive)	2.06% (inactive)
Cn1c(Cc2csc(N)n2)nnc1SCC(=O)NC1CCCCC1	662	-3.3% (inactive)	-15.2% (inactive)	101	16.6% (inactive)	91	-0.479 (inactive)	1.7e-05 (inactive)	0.00433 (inactive)	4.63% (inactive)	-2.17% (inactive)
